The subject of assay [1] is Raji. The experiment in a line: Survival of Raji cells at 32 nmol by trypan blue staining method. It counts as functional, Homo sapiens. The gist of the method: (§1)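 Raji cells (EBV genome-carrying, non-producer) grown to 10⁶ cells/mL, centrifuged, resuspended in RPMI 1640 with 10% FCS, 4 mM n-butyric acid and 32 pmol TPA (20 ng/mL), plus test compound in DMSO (32, 16, 3.2 or 0.32 nmol; 1000–10 mol ratio/TPA). Incubated 37 °C, 48 h; viability counted by hemocytometer with Trypan Blue; ≥60% survival required.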

Assay [2] has as its system Human gammaherpesvirus 4. The experiment in a line: TPA-induced EBV early antigen activation in Raji cells at 32 nmol relative to control.
Assay [3] has as its system Human gammaherpesvirus 4. The experiment in a line: TPA-induced EBV early antigen activation in Raji cells at 0.32 nmol relative to control.
Assay [4] relates to Raji. Briefly: Survival of Raji cells at 0.32 nmol by trypan blue staining method. It counts as functional, Homo sapiens. The gist of the method:
as §1

For assay [5], the system named is Human gammaherpesvirus 4. Briefly: TPA-induced EBV early antigen activation in Raji cells at 3.2 nmol relative to control.
Assay [6] relates to Raji. The experiment in a line: Survival of Raji cells at 16 nmol by trypan blue staining method. The format is functional, Homo sapiens. The method in brief: as §1
Assay [7] has as its system Raji. The experiment in a line: Survival of Raji cells at 3.2 nmol by trypan blue staining method. It counts as functional, Homo sapiens. The gist of the method: as §1
Assay [8] deals with Human gammaherpesvirus 4. Briefly: TPA-induced EBV early antigen activation in Raji cells at 16 nmol relative to control.

Each structure is given as a SMILES string. Bounds are passed on as bounds.

With `COc1cc(/C=C/Cc2ccc(OC)c(OCC=C(C)C)c2O)ccc1O`, the Survival in the assay with Raji [1] is reported as 70%; in the assay on Raji [4] it was above 80%; with Raji [6], above 80%; with Raji [7] it was above 80%. The EBV-EA activation was 0% with Human gammaherpesvirus 4 [2], 87.1% with Human gammaherpesvirus 4 [3], 64.2% in the assay on Human gammaherpesvirus 4 [5] and 28.3% in the assay with Human gammaherpesvirus 4 [8].

For `COc1cc(/C=C/Cc2ccc(OC)c(O)c2OCC=C(C)C)ccc1O`, the Survival with Raji [1] was 70%; in the assay with Raji [4], above 80%; in the assay with Raji [6] it was above 80%; with Raji [7], above 80%. Further, the EBV-EA activation with Human gammaherpesvirus 4 [2] is 0%; with Human gammaherpesvirus 4 [3], 88.1%; with Human gammaherpesvirus 4 [5] it was 63.2%; in the assay with Human gammaherpesvirus 4 [8], 27.8%.

For `COc1c(C/C=C/c2ccccc2)ccc(OCC=C(C)C)c1OC`, the Survival in the assay on Raji [1] is 70%; in the assay with Raji [4] it was above 80%; with Raji [6], above 80%; with Raji [7], above 80%. Moreover, the EBV-EA activation in the assay with Human gammaherpesvirus 4 [2] is on record as 0%; in the assay on Human gammaherpesvirus 4 [3] it was 91.5%; with Human gammaherpesvirus 4 [5], 68.2%; in the assay on Human gammaherpesvirus 4 [8], 29.8%.

As for `COc1cccc(OCC=C(C)C)c1C/C=C/c1ccccc1`, the Survival is 70% with Raji [1], above 80% with Raji [4], above 80% in the assay on Raji [6] and above 80% in the assay with Raji [7]. Besides, the EBV-EA activation in the assay on Human gammaherpesvirus 4 [2] is given as 0%; with Human gammaherpesvirus 4 [3], 92.7%; in the assay on Human gammaherpesvirus 4 [5], 68.9%; with Human gammaherpesvirus 4 [8], 30.8%.

Take `COc1cc(OCC=C(C)C)ccc1C/C=C/c1ccccc1`: the Survival in the assay on Raji [1] is 70%; in the assay with Raji [4], above 80%; in the assay with Raji [6], above 80%; in the assay on Raji [7], above 80%. Also, the EBV-EA activation with Human gammaherpesvirus 4 [2] is listed as 0%; in the assay with Human gammaherpesvirus 4 [3], 87.6%; with Human gammaherpesvirus 4 [5], 65.2%; in the assay on Human gammaherpesvirus 4 [8] it was 29.3%.

With `COc1ccc(C/C=C/c2ccccc2)c(O)c1OCC=C(C)C`, the Survival is given as 70% in the assay with Raji [1], above 80% in the assay with Raji [4], above 80% in the assay with Raji [6] and above 80% in the assay on Raji [7]. The EBV-EA activation in the assay on Human gammaherpesvirus 4 [2] was found to be 0%; in the assay with Human gammaherpesvirus 4 [3], 90.8%; in the assay on Human gammaherpesvirus 4 [5] it was 65.6%; with Human gammaherpesvirus 4 [8] it was 30.6%.

As to `COc1ccc(C/C=C/c2ccccc2)c(OCC=C(C)C)c1O`, the Survival is listed as 70% in the assay on Raji [1], above 80% in the assay on Raji [4], above 80% in the assay on Raji [6] and above 80% in the assay on Raji [7]. The EBV-EA activation with Human gammaherpesvirus 4 [2] stood at 0%; with Human gammaherpesvirus 4 [3] it was 90.6%; in the assay on Human gammaherpesvirus 4 [5], 64.5%; in the assay with Human gammaherpesvirus 4 [8], 27.6%.

Consider `COc1ccc(C/C=C/c2ccccc2)c(OCC=C(C)C)c1OCC=C(C)C`, for which the Survival in the assay with Raji [1] was 70%; in the assay on Raji [4], above 80%; with Raji [6], above 80%; in the assay on Raji [7] it was above 80%. The EBV-EA activation worked out at 0% in the assay on Human gammaherpesvirus 4 [2], 88.6% in the assay with Human gammaherpesvirus 4 [3], 62.2% in the assay on Human gammaherpesvirus 4 [5] and 24.6% with Human gammaherpesvirus 4 [8].

Take `COc1cc(/C=C/C(=O)CC(=O)/C=C/c2ccc(O)c(OC)c2)ccc1O` [CURCUMIN]: the Survival in the assay on Raji [1] is given as 60%; in the assay with Raji [4], above 80%; in the assay on Raji [6], above 80%; with Raji [7], above 80%. In addition, the EBV-EA activation with Human gammaherpesvirus 4 [2] is listed as 0%; in the assay with Human gammaherpesvirus 4 [3], 100%; in the assay with Human gammaherpesvirus 4 [5] it was 81.7%; in the assay on Human gammaherpesvirus 4 [8], 22.8%.

Source of the values: ChEMBL document CHEMBL1147206, “Synthetic cinnamylphenol derivatives as cancer chemopreventive agents” (2007).
